Compound activity (PubChem)
Hsp70 activator = Hsp70 transcriptional activators, primary screen, cell-based, HeLa, Hsp70 promoter luciferase, luminescence, 10 µM | HeLa Hsp70 promoter luciferase reporter; scaled: vehicle 0, proteasome-inhibitor control 100% | activation, % at 10 µM | actives 0.04% (n = 200,000);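 active = activation above the mean across all tested compounds plus 3 SD, cutoff set per campaign, cut at about 5.5% in these data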;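 note: 100% = MG132 at 30 µM as the positive control and 0% = DMSO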
TLR9-MyD88 inh = inhibitors of TLR9-MyD88 association in cells, primary screen, cell-based, CHO, BLA complementation, fluorescence | Toll-like receptor 9 (Homo sapiens) + Myeloid differentiation primary response protein … | CCF4 FRET ratio | inhibition, % at 4.98 µM | actives 0.21% (n = 340,000) | AID 504734, 2011;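 active = inhibition above the mean over all tested compounds plus 3 SD, cut at about 21% in these data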;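 note: 0% = DMSO only wells and 100% = clavulanate BLA inhibitor control wells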
TLR4-MyD88 BLA = inhibitors of TLR4-MyD88 association in cells, primary screen, cell-based, HeLa CL3-4, BLA complementation, FRET ratio. actives 0.18% (n = 200,000). inhibition, % at 8.4 µM. AID 861, 2007. HeLa CL3-4 TLR4/MyD88 BLA complementation. Toll-like receptor 4 (Homo sapiens) + Myeloid differentiation primary response protein …; in the data active = inhibition above about 25%;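 note: 0% = vehicle and 100% = reference inhibitor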
MT stabilizer = microtubule stabilizers in HeLa cells, primary screen, imaging, high-content imaging. AID 2205, 2009. % tubulin-high responders, % at 10 µM. actives 0.83% (n = 200,000). HeLa tubulin immunostaining HCS, 24 h; share of cells brighter than vehicle mean+2SD;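 active = plate Z-score above 3 for both tubulin-high and condensed-nucleus cell shares, with cell loss under 80%, at 10 µM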;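 note: anti alpha tubulin signal scored within the nucleus-defined area of each cell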
b-catenin transl = modulators of beta-catenin nuclear translocation, primary screen, imaging, HeLa cells, immunofluorescence, high-content; nuclear translocation activity, % at 5 µM; actives 0.3% (n = 190,000); AID 1665, 2009;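 active = nuclear translocation activity above 50% at 5 µM, with a well cell count of 50 or more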;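 note: per-cell ratio of nuclear to cytoplasmic median beta-catenin stain intensity; plate controls were DMSO negative control for no effect and GSK-3 inhibitor IX positive control for full effect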
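Assay system: human HeLa cells, native beta-catenin; doses: 5 µM primary, 0.02–20 µM confirmation; incubation: compound treatment 24 h, 37°C, 5% CO2; technique: fluorescence imaging of beta-catenin antibody stain plus DAPI; measure: % activation, nuclear-to-cytoplasmic median beta-catenin signal ratio per cell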
NOD2 RIPK2 PPI = NOD2-RIPK2 binding disruptors in cells, primary screen, fluorescence, CHO cells, BLA complementation; Receptor-interacting serine/threonine-protein kinase 2 (Homo sapiens), O43353; CCF4 ratio; inhibition, % at 4.98 µM; actives 0.38% (n = 360,000); AID 624267, 2012; in the data active = inhibition above about 21%;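 note: 0% = vehicle only and 100% = reference blocker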
Target sequence (O43353 whole entry, looked up): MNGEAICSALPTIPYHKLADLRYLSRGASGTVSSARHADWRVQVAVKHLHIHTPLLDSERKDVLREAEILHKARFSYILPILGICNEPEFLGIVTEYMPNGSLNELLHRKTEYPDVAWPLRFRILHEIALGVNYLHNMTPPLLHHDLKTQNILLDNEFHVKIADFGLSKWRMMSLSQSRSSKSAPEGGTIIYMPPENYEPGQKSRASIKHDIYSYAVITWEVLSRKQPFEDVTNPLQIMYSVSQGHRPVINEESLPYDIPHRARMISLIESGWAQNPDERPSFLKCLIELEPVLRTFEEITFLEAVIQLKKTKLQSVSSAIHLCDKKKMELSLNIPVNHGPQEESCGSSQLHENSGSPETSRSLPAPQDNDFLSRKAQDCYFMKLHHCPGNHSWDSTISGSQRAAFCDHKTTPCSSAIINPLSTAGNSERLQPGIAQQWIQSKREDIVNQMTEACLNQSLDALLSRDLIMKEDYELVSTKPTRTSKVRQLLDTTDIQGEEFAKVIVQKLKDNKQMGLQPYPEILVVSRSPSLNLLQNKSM
TLR4 MyD88 cnf = TLR4-MyD88 association inhibitors, retest, confirmation, cell-based, HeLa CL3-4, BLA complementation, FRET ratio; shares compounds with TLR4-MyD88 BLA; CCF4 FRET ratio; inhibition, % at 8.4 µM; actives 50% (n = 350); AID 941, 2007;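 active = mean inhibition across three repeat runs above about 25% carried over from the earlier screen, limit read from the data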;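 note: plate controls were DMSO only for no effect and clavulanic acid blocking BLA at full dose for full effect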
BLA inh HeLa = beta-lactamase inhibition flagged in TLR4-MyD88 counter-screen; shares compounds with TLR4-MyD88 BLA; HeLa BLA reporter, CCF4 FRET ratio; inhibition, % at 8.4 µM; actives 63% (n = 350);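 active = mean inhibition over three repeats above about 26% taken from the earlier screen, limit read from the data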;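 note: HeLa cells stably expressing beta-lactamase reporter as counterscreen for TLR4-MyD88 inhibitors; 0% = DMSO and 100% = clavulanic acid full inhibition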
TLR9-MyD88 cf = TLR9-MyD88 association inhibitors, retest, confirmation, cell-based, CHO, BLA complementation, fluorescence, triplicate. shares compounds with TLR9-MyD88 inh. CCF4 FRET ratio. inhibition, % at 4.98 µM. actives 51% (n = 680);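 active = mean inhibition across three repeats above about 21% taken from the earlier screen, limit read from the data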;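 note: blue over green emission ratio reports constitutive TLR9 MyD88 association via BLA complementation; 0% = DMSO vehicle wells and 100% = clavulanate BLA inhibitor wells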
BLA counter-1 = beta-lactamase reporter inhibitors in CHO cells, artefact control for TLR9-MyD88 binding inhibitor project, cell-based, fluorescence. CHO-BLA cells, CCF4 FRET ratio, BLA reporter. actives 7% (n = 680). shares compounds with TLR9-MyD88 inh. AID 540251, 2011. inhibition, % at 4.98 µM;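 active = mean inhibition above a 50% cutoff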;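 note: counterscreen of TLR9-MyD88 hits on CMV-driven BLA in CHO-K1 cells; 0% = DMSO alone and 100% = clavulanate blocking BLA; higher means less blue over green ratio so more BLA blockade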
TLR9 CHO cytotox = CHO cell viability loss – luminescence, single concentration, cytotoxicity control for TLR9-MyD88 binding inhibitor project. shares compounds with TLR9-MyD88 inh. TLR9-MyD88 CHO cells cytotoxicity. inhibition, % at 4.98 µM. actives 39% (n = 680). AID 588336, 2011; in the data active = inhibition above about 11%
NOD2-RIPK2 conf = NOD2-RIPK2 binding disruptors, retest, confirmation, fluorescence, CHO cells, BLA complementation, triplicate | shares compounds with NOD2 RIPK2 PPI | CCF4 FRET | inhibition, % at 4.98 µM | actives 70% (n = 1,200);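 active = mean inhibition across replicates above a set limit taken from the earlier primary screen, cut at about 21% in these data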;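 note: 0% = DMSO-only wells and the high end = clavulanate BLA-blocked wells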
BLA counter-2 = NOD2-RIPK2 counterscreen BLA reporter activity. actives 57% (n = 1,200). inhibition, % at 4.98 µM. CHO BLA reporter, CCF4 FRET ratio. shares compounds with NOD2 RIPK2 PPI;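 active = mean inhibition above the low-control mean inhibition plus three low-control SD, cut at about 11% in these data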;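 note: 0% = DMSO only wells and 100% = clavulanate high control wells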
Starred values were filed as active, the others as inactive; ? = inconclusive; nt = no result given. Rows were chosen to be rich in hits. Some 1% of all compounds tested hit in one or more screens of this group.

SMILES	Hsp70 activator	TLR9-MyD88 inh	TLR4-MyD88 BLA	MT stabilizer	b-catenin transl	NOD2 RIPK2 PPI	TLR4 MyD88 cnf	BLA inh HeLa	TLR9-MyD88 cf	BLA counter-1	TLR9 CHO cytotox	NOD2-RIPK2 conf	BLA counter-2
CCN1/C(=C/C=C/c2oc3ccc(-c4ccccc4)cc3[n+]2CC)Oc2ccc(-c3ccccc3)cc21	0	25*	40*	65	?	47*	35*	57*	25*	27	69*	67*	57*
Cc1ccc(/C=N/NC(=O)CSc2nc3ccccc3c(=O)n2-c2ccccc2C)s1	0	-13	0	4	-2	0	nt	nt	nt	nt	nt	nt	nt
C=CCN1C(=O)c2cccc3c(N4CCCCC4)ccc(c23)C1=O	0	8	51*	3	nt	22*	36*	61*	nt	nt	nt	61*	64*
Cc1nnsc1S(=O)c1ccc(Cl)cc1 (stereo unspecified)	nt	3	nt	nt	nt	-6	nt	nt	nt	nt	nt	nt	nt
CCCCCCn1c(=O)[nH]c2nc3cc(N)c(C)cc3nc2c1=O	0	32*	28*	2	-1	42*	18	43*	20	19	-5	45*	49*
CC1(C)CC(=O)C2=C(C1)OC1=C(C(=O)CC(C)(C)C1)C2c1ccc(O)cc1O	3	15	34*	4	-3	67*	24	-8	nt	nt	nt	79*	-2
Cc1ccc(C(=O)CCS(=O)(=O)c2ccc(Br)cc2)cc1	nt	6	nt	nt	nt	3	nt	nt	nt	nt	nt	nt	nt
Cn1c(-c2c(N)n(CCCc3ccccc3)c3nc4ccccc4nc23)nc2ccccc21	0	32*	48*	4	-2	58*	54*	86*	62*	63*	-2	79*	80*
Cn1c(-c2c(N)n(CCc3ccccc3)c3nc4ccccc4nc23)nc2ccccc21	0	61*	69*	2	nt	69*	51*	84*	55*	56*	1	73*	75*
CCOC(=O)c1ccc(NC(=O)Cn2ncc(Cl)c(Cl)c2=O)cc1	5.8*	27*	27*	4	nt	52*	37*	11	24*	15	99*	65*	14*
CC(NC(=O)COC(=O)CNS(=O)(=O)/C=C/c1ccccc1)c1ccccc1 (stereo unspecified)	nt	-9	nt	nt	nt	3	nt	nt	nt	nt	nt	nt	nt
COc1ccccc1C1C=C(c2ccccc2)Nc2nnnn21 (stereo unspecified)	0	14	1	3	-2	14	nt	nt	nt	nt	nt	nt	nt
CCCCN(C)c1c(C)nc2ccc(C(=O)N(C)CCN(C)C)cn12	nt	nt	nt	nt	nt	-10	nt	nt	nt	nt	nt	nt	nt
Nc1cccc2c1C(=O)N(CC(=O)NC13CC4CC(CC(C4)C1)C3)C2=O	0	19	31*	5	4	39*	18	37*	nt	nt	nt	44*	47*
Cn1c2ccccc2c2cc(/C=N/NC(=O)c3cc(O)cc(O)c3)ccc21	nt	9	nt	nt	nt	7	nt	nt	nt	nt	nt	nt	nt
CC(C)c1csc(CN2CCC(C(=O)Nc3cccc(-c4ccco4)c3)CC2)n1	nt	-11	nt	nt	nt	11	nt	nt	nt	nt	nt	nt	nt
Cn1c(-c2c(N)n(C3CCCC3)c3nc4ccccc4nc23)nc2ccccc21	0	40*	68*	9	-4	29*	69*	96*	nt	nt	nt	78*	83*
O=S(=O)(c1ccc(Br)c2nsnc12)N1CCOCC1	0	27*	56*	6	-6	56*	54*	76*	14	9	14*	54*	20*
O=C1c2cccc3c(N4CCCCC4)ccc(c23)C(=O)N1c1cccc(O)c1	0	42*	50*	3	0	54*	35*	55*	35*	33	11*	61*	68*
COc1cc2nc(/C=C/c3ccc(N(C)C)cc3)sc2cc1SC	0	32*	64*	6	7	41*	65*	96*	53*	59*	1	78*	82*
Cc1cc(C(=O)N2CCN(c3cc(Cl)ccc3C)CC2)on1	nt	1	nt	nt	nt	-1	nt	nt	nt	nt	nt	nt	nt
COc1ccc(C(C(=O)NC(C)(C)C)n2c(=O)c(-c3ccccc3)nc3ccccc32)cc1 (stereo unspecified)	nt	nt	nt	nt	nt	-3	nt	nt	nt	nt	nt	nt	nt
COCCN(CC(=O)NC1CCCCC1)C(=O)/C=C/C(=O)c1ccc(OC)cc1O	0	21	31*	2	0	50*	27*	-8	nt	nt	nt	91*	12*
CCCN(CCC)CC(O)Cn1cc(/C=C/C(=O)c2cccs2)c2ccccc21 (stereo unspecified)	0	40*	39*	5	1	39*	32*	63*	21*	21	1	46*	44*
COC(=O)[C@]1(C)CCC[C@@]2(C)C3CC[C@@]4(C)C[C@]3(CCC21)CC(=O)N4 (stereo partly specified)	nt	-4	nt	nt	nt	8	nt	nt	nt	nt	nt	nt	nt
COc1ccc(/C=c2/sc3n(c2=O)C(c2ccccc2OC)C2=C(N=3)c3ccccc3CC2)cc1O (stereo unspecified)	0	17	27*	33*	1	35*	18	45*	nt	nt	nt	26*	31*
